In ChEMBL document CHEMBL1143725, “Alvaradoins E-N, antitumor and cytotoxic anthracenone C-glycosides from the leaves of Alvaradoa haitiensis” (J Nat Prod, 2007):
Calls of active or inactive are those of the source. The rule behind the calls is not given here.

Experiments:
KB = assay: Cytotoxicity against human KB cells; assay type: functional, cell-based
Summary of the method: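 Human oral epidermoid carcinoma (KB) cells were tested following previously established protocols. EC50 values were reported in μM as mean ± SEM from three separate experiments.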

P388 [1] = assay: Antitumor activity in P388 cells xenografted mouse at 0.2 mg/kg body weight, ip for 5 days/week relative to control; assay type: functional; conditions: route intraperitoneal
Summary of the method: (§1)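 Mice carried murine P388 lymphocytic leukemia cells implanted intraperitoneally. Treatment was given i.p. daily, 5 days per week. Activity was expressed as % T/C, treated versus control.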

P388 [2] = assay: Antitumor activity in iv dosed mouse implanted with P388 xenografts; assay type: functional, organism-based
Summary of the method: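 This was a P388 murine lymphocytic leukemia model in which both the leukemia cells and the treatment were delivered intravenously.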

P388 [3] = assay: Antitumor activity in P388 cells xenografted mouse at 0.4 mg/kg body weight, ip for 5 days/week relative to control; assay type: functional; conditions: route intraperitoneal; summary of the method: as §1

Q: What does the source list for `CC(=O)O[C@@H]1O[C@@H]([C@H]2c3cccc(O)c3C(=O)c3c(O)cc(C)cc32)[C@H](O)[C@@H](O)[C@H]1O` [ALVARADOIN E]?
A: EC50 (KB): 50 nM; Activity (P388 [1]): 125%; Activity (P388 [2]): inactive

Q: What does the source list for `CC(=O)O[C@H]1O[C@H]([C@@H]2c3cccc(O)c3C(=O)c3c(O)cc(C)cc32)[C@H](O)[C@@H](O)[C@H]1O` [ALVARADOIN F]?
A: Activity (P388 [3]): 115%; EC50 (KB): 65 nM; Activity (P388 [2]): inactive

Q: `CC(=O)O[C@H]1O[C@H]([C@@H]2c3cccc(O)c3C(=O)c3c(O)cc(C)cc32)[C@H](O)[C@@H](OC(=O)C=C(C)C)[C@H]1O` [ALVARADOIN G] was tested. Which EC50 (KB) did it give?
A: 650 nM

Q: How did the EC50 (KB) turn out when `CC(=O)O[C@@H]1O[C@@H]([C@H]2c3cccc(O)c3C(=O)c3c(O)cc(C)cc32)[C@H](O)[C@@H](OC(=O)C=C(C)C)[C@H]1O` [ALVARADOIN H] was run?
A: 1070 nM

Q: With `CC(=O)O[C@H]1O[C@H]([C@@]2(O)c3cccc(O)c3C(=O)c3c(O)cc(C)cc32)[C@H](O)[C@@H](OC(=O)C=C(C)C)[C@H]1O` [ALVARADOIN I] as the compound, how does the EC50 (KB) read?
A: 12500 nM

Q: For `CC(=O)O[C@H]1O[C@H]([C@]2(O)c3cccc(O)c3C(=O)c3c(O)cc(C)cc32)[C@H](O)[C@@H](OC(=O)C=C(C)C)[C@H]1O` [ALVARADOIN J], which EC50 (KB) is on record?
A: 15900 nM

Q: `CC(C)=CC(=O)O[C@@H]1[C@H](O)[C@@H](O)[C@@H]([C@@H]2c3cccc(O)c3C(=O)c3c(O)cc(C)cc32)O[C@@H]1O` [ALVARADOIN K] was tested. Which EC50 (KB) did it give?
A: 270 nM

Q: With `CC(C)=CC(=O)O[C@@H]1[C@H](O)[C@@H](O)[C@@H]([C@H]2c3cccc(O)c3C(=O)c3c(O)cc(C)cc32)O[C@@H]1O` [ALVARADOIN L] as the compound, how does the EC50 (KB) read?
A: 590 nM

Q: Which EC50 (KB) does the source give for `CC(C)=CC(=O)O[C@@H]1[C@@H](O)[C@@H]([C@H]2c3cccc(O)c3C(=O)c3c(O)cc(C)cc32)O[C@H](O)[C@@H]1O` [ALVARADOIN M] here?
A: 380 nM

Q: `CC(=O)O[C@H]1O[C@H]([C@]2(O)c3cccc(O)c3C(=O)c3c(O)cc(C)cc32)[C@H](O)[C@@H](O)[C@H]1O` [ALVARADOIN N] was tested. Which EC50 (KB) did it give?
A: 2940 nM

Q: How did the EC50 (KB) turn out when `CC[C@@]1(O)C(=O)OCc2c1cc1n(c2=O)Cc2cc3ccccc3nc2-1` [CAMPTOTHECIN] was run?
A: 3.6 nM

Q: How did the EC50 (KB) turn out when `Cc1cc(O)c2c(c1)C(=O)c1cccc(O)c1C2=O` [CHRYSOPHANOL] was run?
A: > 20000 nM
